# Screens as filed in PubChem.
# Pf Dd2 inh: inhibitors of Plasmodium falciparum Dd2 growth. P. falciparum Dd2 growth, SYBR Green, 72 h; hits give low values. activity change, % at 10 µM. hit rate 2.3% among 94,000. AID 1159554; in the data active = activity change below about -80%; inconclusive = no clear call, values can overlap the other calls
# IDH1 mut inh: blocks human IDH1 R132H reductase activity. O75874. diaphorase/resazurin fluorescence, 60 min. inhibition, % at 10 µM. hit rate 0.18% among 70,000. AID 624101; in the data active = inhibition above about 34%; inconclusive = no clear call, values can overlap the other calls; inactive = below about 11%;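 note: 0% = DMSO and 100% = no enzyme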
# KDM4C inh: blocks human GASC-1 (KDM4C) demethylase activity; hit rate 0.15% among 96,000; GST-KDM4C 2-372, H3K9me3 peptide, LANCE TR-FRET; Q9H3R0; inhibition, % at 12.5 µM;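 active = mean replicate inhibition above about 25%, with at least 55% of replicates also reaching it, limit read from the data, passing the limit was not always enough; inconclusive = only one of those two conditions met; inactive = neither condition met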
# Target sequence (Q9H3R0 2-372 limits assumed): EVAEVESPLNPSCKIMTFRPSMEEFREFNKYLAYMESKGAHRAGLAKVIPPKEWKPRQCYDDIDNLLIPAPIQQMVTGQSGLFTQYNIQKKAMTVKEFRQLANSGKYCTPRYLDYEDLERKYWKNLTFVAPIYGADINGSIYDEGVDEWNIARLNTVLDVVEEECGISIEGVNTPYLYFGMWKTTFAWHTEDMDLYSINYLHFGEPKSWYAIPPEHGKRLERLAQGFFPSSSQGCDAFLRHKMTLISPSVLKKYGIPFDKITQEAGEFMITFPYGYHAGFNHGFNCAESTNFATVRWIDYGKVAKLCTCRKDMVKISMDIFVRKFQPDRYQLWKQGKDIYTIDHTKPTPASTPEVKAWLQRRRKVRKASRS
#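 Material: N-terminal GST-fused human GASC-1 (KDM4C) fragment, residues 2-372. Input: 10 nM enzyme. Incubation: enzyme reaction 30 min, then detection 60 min, both room temperature. Doses: one test concentration per compound. Read-out basis: inhibition from TR-FRET ratio decrease. Detection: LANCE TR-FRET, excitation 340 nm, emissions 618 and 671 nm.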
# T cruzi growth-1: blocks T. cruzi growth in NIH3T3 culture. hit rate 5.9% among 77,000. T. cruzi beta-gal in NIH3T3, GalScreen luminescence, 90 h. inhibition, % at 8.34 µM;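 active = mean inhibition above about 93%, with at least 55% of replicates each passing it, limit read from the data, passing the limit was not always enough; inconclusive = only one of those two conditions holds; inactive = neither condition holds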
# T cruzi growth-2: blocks T. cruzi growth in NIH3T3 host cells. shares compounds with T cruzi growth-1. T. cruzi beta-gal in NIH3T3, GalScreen luminescence, 90 h. inhibition, % at 8.35 µM. hit rate 72% among 5,600. AID 651739;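 active = mean replicate inhibition above about 95% and at least 55% of replicates individually reaching it, limit read from the data; inconclusive = only one of the two criteria is met; inactive = neither criterion is met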
# T cruzi growth-3: Trypanosoma cruzi proliferation inhibition; hit rate 21% among 5,600; T. cruzi beta-gal in NIH3T3, GalScreen luminescence, 90 h; shares compounds with T cruzi growth-1; inhibition, % at 2.09 µM; AID 651740;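 active = mean inhibition above about 95%, with at least 55% of replicates also reaching it, limit read from the data; inconclusive = meets just one of the two conditions; inactive = meets neither condition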;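 note: plate controls were neutral control median for no effect and positive control median for full effect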
# 3T3 cytotox: kills mouse NIH/3T3 fibroblasts; shares compounds with T cruzi growth-1; hit rate 14% among 5,600; NIH/3T3 viability, CellTiter-Glo ATP luminescence, 90 h; cytotoxicity (signal decrease), % at 8.35 µM;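 active = mean signal decrease across replicates above about 35% based on untreated-well scatter, with enough replicates individually passing, limit read from the data; inconclusive = no rule stated though some were filed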;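 note: 0% = median of neutral control wells and 100% = median of positive control wells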
# NIH3T3 tox 2: kills mouse NIH/3T3 fibroblasts. shares compounds with T cruzi growth-1. NIH/3T3 viability, CellTiter-Glo ATP luminescence, 90 h. inhibition, % at 24.9 µM. hit rate 56% among 5,600;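 active = mean loss of cell viability signal at or above a set limit, and enough replicates individually reaching it; inconclusive = meets only the mean limit or only the replicate share; inactive = meets neither condition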;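 note: 0% = median of neutral control wells and 100% = median of positive control wells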
# * marks the source's active call; other numbers are inactive results; ? = inconclusive; / = no result shown. In the library only some 5.8% were active in any assay of this set; here they are far more common.
SMILES,Pf Dd2 inh,IDH1 mut inh,KDM4C inh,T cruzi growth-1,T cruzi growth-2,T cruzi growth-3,3T3 cytotox,NIH3T3 tox 2
CN(C)CC(=O)N1CCCCN2[C@H](C1)[C@H](c1ccc(-c3cccnc3)cc1)[C@@H]2CO,-57,/,0,108*,97*,2,2,0
COc1cccc(-c2ccc3c(c2)[C@H]2[C@H](CCN2C(=O)CC2CC2)[C@H](CO)N3C)c1,-9,/,2,9,/,/,/,/
O=C(C[C@@H]1CC[C@@H]2[C@H](COC[C@H](O)CN2C(=O)Nc2ccc(Cl)c(Cl)c2)O1)NCc1ccc(Cl)c(Cl)c1,-4,/,-1,107*,100*,74,43*,103*
COc1cccc(-c2ccc3c(c2)O[C@H](CN(C)C(=O)C2CCCCC2)[C@@H](C)CN([C@H](C)CO)S3(=O)=O)c1,-64,-3,-2,99*,101*,78,28,43*
COc1ccc(NC(=O)N(C)C[C@@H]2OCCCC[C@H](C)Oc3ccc(NC(=O)Nc4ccc(F)cc4)cc3C(=O)N([C@@H](C)CO)C[C@@H]2C)cc1,-11,/,-3,101*,107*,39,15,0
CC(C)(O)C#Cc1ccc([C@@H]2[C@H]3CN(C(=O)c4cccc(F)c4)CCCCN3[C@H]2CO)cc1,12,/,0,91,/,/,/,/
C[C@H](CO)N1C[C@H](C)[C@H](CN(C)S(=O)(=O)c2ccc(F)cc2)Oc2ncc(C#Cc3ccccc3)cc2C1=O,-67,0,-3,106*,?,77,7,28*
C[C@@H]1CN([C@H](C)CO)S(=O)(=O)c2ccc(-c3ccccc3)cc2O[C@@H]1CN(C)S(=O)(=O)c1ccccc1F,-27,0,1,122*,100*,95,21,36*
COc1cccc(NC(=O)CC2NC3CCCCC3NC2=O)c1 (configuration not stated),/,0,/,/,/,/,/,/
Cc1ccc([N+](=O)[O-])cc1NC(=O)CSc1nnnn1C1CC2CCC1C2 (configuration not stated),/,-1,/,/,/,/,/,/
COC(=O)C[C@@H]1C[C@H]2c3cc(N(C)C)ccc3O[C@H]2[C@@H](CO)O1,-6,-2,/,50,/,/,/,/
COc1ccc(C#Cc2cnc3c(c2)C(=O)N([C@@H](C)CO)C[C@H](C)[C@@H](CN(C)C(=O)CC2CC2)O3)cc1,-67,-4,-1,97*,60,31,-8,26
COC(=O)c1cc(O)cc(O)c1C(=O)c1c(O)c(Cl)c(C)c(Cl)c1OC,/,3,/,/,/,/,/,/
COc1ccccc1CNC(=O)C[C@H]1CC[C@H](NC(C)=O)[C@H](CO)O1,2,0,-1,-57,/,/,/,/
C[C@@H]1CN([C@@H](C)CO)C(=O)c2cc(NC(=O)Cc3ccccc3)ccc2O[C@H]1CN(C)CC1CCCCC1,-7,/,1,?,65,6,-16,2
C[C@@H]1CCCCO[C@H](CN(C)C(=O)Cc2ccccc2)[C@H](C)CN([C@@H](C)CO)C(=O)c2cc(NC(=O)Nc3cccc4ccccc34)ccc2O1,-57,/,-2,101*,105*,57,-37,2
O=C(CC1(O)C(=O)N(Cc2ccccc2)c2ccc(Br)cc21)c1ccccc1[N+](=O)[O-] (configuration not stated),/,0,/,/,/,/,/,/
CCC(=O)N1C[C@H]2[C@@H](c3ccccc31)[C@H](CO)N2C(=O)CC,-7,/,-2,104*,62,-15,-11,-17
Cc1ccc(S(=O)(=O)N(C)C[C@@H]2OCCCC[C@H](C)Oc3ccc(N(C)C)cc3C(=O)N([C@@H](C)CO)C[C@H]2C)cc1,-79,-1,0,?,77,30,-13,-20
C[C@H](CO)N1C[C@H](C)[C@@H](CN(C)C(=O)Cc2ccncc2)Oc2cc(C3=CCCC3)ccc2S1(=O)=O,-20,4,15,96*,88,44,-8,13
COc1ccccc1C#Cc1ccc2c(c1)[C@H]1[C@H](CCN1C(=O)c1cccc(F)c1)[C@H](CO)N2,-74,/,-1,?,101*,87,33,104*
C[C@@H]1CCCCO[C@@H](CN(C)C(=O)C2CCCCC2)[C@H](C)CN([C@@H](C)CO)C(=O)c2cc(NC(=O)Nc3cccc4ccccc34)ccc2O1,-2,-2,-1,116*,104*,73,-15,8
COc1cc(OC)c(NC(=O)CCN2C(=O)c3ccccc3C2=O)cc1Cl,/,1,/,/,/,/,/,/
CC(=O)NC[C@H]1[C@H](c2ccc(-c3cccnc3)cc2)[C@H](CO)N1C(=O)C1CC1,1,/,-2,111*,9,-35,-3,0
C[C@@H]1CN([C@H](C)CO)C(=O)c2cc(NC(=O)C3CCCCC3)ccc2O[C@H]1CN(C)Cc1ccc(-c2ccccc2)cc1,-10,3,0,?,108*,-5,4,39*
SMILES,Pf Dd2 inh,IDH1 mut inh,KDM4C inh,T cruzi growth-1,T cruzi growth-2,T cruzi growth-3,3T3 cytotox,NIH3T3 tox 2
CC(C)CC#Cc1ccc2c(c1)O[C@@H](CN(C)Cc1cncnc1)[C@H](C)CN([C@@H](C)CO)S2(=O)=O,-36,0,2,82,/,/,/,/
C[C@@H]1CN([C@H](C)CO)C(=O)c2cc(NC(=O)c3ccccc3)ccc2O[C@@H](C)CCCCO[C@@H]1CN(C)S(=O)(=O)c1ccccc1,-72,/,-1,24,/,/,/,/
CC1C=NC(S(=O)(=O)N2CC[C@@H]3[C@@H](CO)N(C)c4ccc(-c5cccc(F)c5)cc4[C@@H]32)=N1 (some centres not stated),7,/,1,103*,104*,86,19,-7
COc1ccc(NC(=S)Nc2cnn(C)c2C(N)=O)c(OC)c1,/,0,/,/,/,/,/,/
CC(C)CC#Cc1ccc2c(c1)O[C@H](CN(C)Cc1cncnc1)[C@@H](C)CN([C@H](C)CO)S2(=O)=O,-32,-3,2,103*,94,106*,47*,61*
Cc1cc(Cl)ccc1NC(=O)CN(C)S(=O)(=O)c1ccc(F)cc1,/,0,/,/,/,/,/,/
O=C(C[C@H]1C[C@H]2c3cc(NS(=O)(=O)c4ccc(F)cc4)ccc3O[C@H]2[C@H](CO)O1)NCc1ccccc1,-44,0,-4,-31,/,/,/,/
CO[C@@H]1CN(C)C(=O)c2ccc(NC(=O)Nc3cccc(Cl)c3)cc2OC[C@H](C)NC[C@@H]1C,-26,0,13,14,/,/,/,/
